# Columns and labels:
# Rattus norvegicus [1] = species: Rattus norvegicus; assay: Evaluated for the interaction with 0.2 mM of the stable free radical DPPH.; format: functional
# Procedure, shortened: (§1)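 Compounds were reacted with the stable free radical DPPH at 0.2 mM. The IC50 (mM) is the concentration that reacts with half of the radical.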
# Rattus norvegicus [2] = species: Rattus norvegicus; assay: Inhibition of in vitro peroxidation (LP) of rat Hepatic microsomal membrane lipid; format: functional
# Procedure, shortened: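 Rat liver microsomal membranes were subjected to lipid peroxidation induced by ferrous ions and ascorbate. Values are mean ± SEM, n = 3.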
# Rattus norvegicus [3] = species: Rattus norvegicus; assay: Effect on in vitro myocardial electrical activity (arrhythmia score) at 5 uM; format: functional, Myocardium
# Rattus norvegicus [4] = species: Rattus norvegicus; assay: Effect of compound on in vitro accumulation of MDA content in heart at concentration of 5 uM; format: functional
# Rattus norvegicus [5] = species: Rattus norvegicus; assay: The compound was evaluated for the interaction with 0.2 mM of the stable free radical DPPH; format: functional; procedure, shortened: as §1
# Rattus norvegicus [6] = species: Rattus norvegicus; assay: Effect on in vitro accumulation of MDA content in heart, at conc of 5 uM; format: functional
IC50 (Rattus norvegicus [1]) [µM],IC50 (Rattus norvegicus [2]) [µM],IC50 (Rattus norvegicus [5]) [µM],SMILES,Arrhythmia score (Rattus norvegicus [3]),MDA content (Rattus norvegicus [4]),MDA content (Rattus norvegicus [6])
20,2.58,–,Cc1c(C)c2c(c(C)c1O)CCC(C)(C(=O)Nc1ccc3c(c1)Cc1cc(NC(=O)CCCCC4CCSS4)ccc1-3)O2 (stereo not given),–,–,–
–,24.8,45,Cc1c(C)c2c(c(C)c1O)CCC(C)(C(=O)O)O2 (stereo not given) [TROLOX],3.15,1.07 uM (g of tissue)-1,–
> 400,> 1000,–,"O=C(O)CCCCC1CCSS1 (stereo not drawn) [LIPOIC ACID, ALPHA]",6.3,–,1.03 µM (g of tissue)-1
